High-throughput results (PubChem)
Rad51 HR inh: blocks human Rad51 in homologous recombination | 200,000 tested, 0.085% active | AID 1385 | inhibition, % at 10 µM | Q06609 | hRad51 DNA strand exchange, fluorescence dequenching;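 active = inhibition above 40% at the single screening dose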;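 note: 0% = DMSO control wells and 100% = blanks with heterologous ssDNA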
Target sequence (Q06609 whole entry, looked up): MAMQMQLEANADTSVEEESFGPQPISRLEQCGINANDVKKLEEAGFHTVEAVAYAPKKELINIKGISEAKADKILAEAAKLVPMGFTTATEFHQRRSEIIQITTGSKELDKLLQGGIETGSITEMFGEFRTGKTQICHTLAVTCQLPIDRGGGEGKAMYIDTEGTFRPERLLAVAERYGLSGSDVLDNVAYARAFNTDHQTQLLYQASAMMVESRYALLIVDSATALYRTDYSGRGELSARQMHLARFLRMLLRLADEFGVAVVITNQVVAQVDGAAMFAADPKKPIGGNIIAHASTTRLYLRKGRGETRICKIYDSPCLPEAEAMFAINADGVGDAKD
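Assay system: Human Rad51 nucleoprotein filaments preassembled on unlabelled ssDNA | Reagent: Donor/quencher-labelled 47-bp dsDNA substrate | Doses: One concentration, 10 µM final | Times: 37 °C 15-min filament assembly, 30-min compound preincubation, 15-min exchange | Technique: Fluorescein emission 520 nm, excitation 485 nm | Benchmarks: Plate control and blank wells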
KCC2 mod: KCC2 (human) Cl- transport modulation. Q9H2X9. KCC2 cells, thallium flux FluoZin-2 fluorescence. B-score of Tl+ flux slope (higher = more flux/activation; lower = inhibition) at 10 µM. 190,000 tested, 2.2% active. AID 1456;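 active = thallium flux slope and its plate-corrected score both differing from the plate sample mean at a set confidence after two filtering rounds, in either direction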;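 note: slope of fluorescence scaled to starting intensity during 10 to 20 s after thallium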
CHT PAM: allosteric activators of human choline transporter CHT; CHT-expressing cells, membrane potential dye, choline EC20; active compounds read high; LV-AA mutant CHT in HEK293 cells; B-score at 10 µM; Q9GZV3; 310,000 tested, 0.49% active;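 active = initial fluorescence not abnormally high and integrated response B-score, plate-corrected, over 3 SD above library mean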
CHT block: inhibits the human high affinity choline transporter; 310,000 tested, 0.86% active; CHT-expressing cells, membrane potential dye, choline response; active compounds read low; B-score at 10 µM;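 active = B-score over 3 SD under the library average, and starting fluorescence ratio not unusually high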;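 note: choline stimulus applied at its EC90 after an EC20 pre-addition; B-score computed on integrated fluorescence ratio after choline addition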
CHT inh conf: human CHT inhibition, confirmatory screen | shares compounds with CHT block | CHT-expressing cells, choline membrane potential dye; LV-to-AA substituted CHT, HEK293 cells | CHT activity remaining % of control (active compounds read low), % at 10 µM | 2,400 tested, 70% active | AID 493221;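 active = choline transporter activity left, mean of duplicates at 10 µM, below buffer-only control mean minus 3 SD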;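 note: depolarization triggered by choline at its EC90 following an EC20 pre-addition; 0% = hemicholinium-3 full block and 100% = buffer-only control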
HEK293 CHT ctr: CHT inhibitor counter-screen hit in parental HEK293 cells; AID 493222; 2,400 tested, 4% active; membrane potential ratio readout (active if shifted either direction beyond buffer ±3SD; no single direction) at 10 µM; membrane potential dye, choline response; active = decrease or increase beyond buffer ±3SD; shares compounds with CHT block;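 note: parental cells lack the transporter so any hit is non-specific; ratio is peak minus trough fluorescence over baseline after EC90 choline challenge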
* hit, by the source's call; i = inactive; · = no result shown. Shown are actives, neighbours in structure and some others; about 2.6% of the full set was active somewhere.

SMILES	Rad51 HR inh	KCC2 mod	CHT PAM	CHT block	CHT inh conf	HEK293 CHT ctr
CCOC(=O)c1c(NC(=O)COC(=O)c2nc(Cl)ccc2Cl)sc2c1CCC2	4	0.14	i	i	·	·
Cc1csc(=N)n1CC(=O)N1CCc2ccccc21	13	-0.27	i	-9.6*	21%*	i
Cc1c(N=Cc2cc(Br)cc(Br)c2O)cccc1C(=O)O	5	-0.9	i	-5.7*	57%*	i
CCS(=O)(=O)Nc1cccc(C2=NN(S(=O)(=O)c3ccccc3)C(c3ccco3)C2)c1 (stereo unspecified)	·	-0.51	i	i	·	·
Cc1ccc(C(=O)N2CCN=C2SCc2ccc([N+](=O)[O-])cc2)cc1C	-8	-0.097	i	i	·	·
COc1cccc(Oc2c(C)oc3c(CN4CCCC4)c(O)ccc3c2=O)c1	·	-0.78	i	i	·	·
Cc1nn(Cc2ccccc2)c(Cl)c1/C=C1\NC(=S)NC1=O	3	-0.021	i	-7.7*	i	i
CC(C#N)Sc1ncnc2sc(-c3ccccc3)cc12 (stereo unspecified)	·	·	i	i	·	·
CCOc1cccc2sc(N(CCCN(C)C)C(=O)c3ccc(S(=O)(=O)N(C)c4ccccc4)cc3)nc12	1	-0.082	i	-5.5*	i	i
Cc1ccc(CNC(=O)C2CC2c2ccccc2)cc1 (stereo unspecified)	4	-0.39	i	i	·	·
O=C(O)c1cnn(-c2nc(-c3cccc([N+](=O)[O-])c3)cs2)c1C(F)(F)F	·	·	i	-6*	66%*	i
O=C(NCc1cccnc1)c1ccc(COc2ccc3c(c2)CCC3)o1	2	-1.6	i	i	·	·
CCOC(=O)C1=C(COC(=O)C(CC)Oc2ccccc2)NC(=O)NC1C (stereo unspecified)	·	·	i	i	·	·
CC(C(=O)O/N=C(\N)c1cccnc1)c1ccc([N+](=O)[O-])cc1 (stereo unspecified)	-2	0	i	i	·	·
CC(C)c1nc(C(=O)N2CCCC(CCC(=O)N(C)CCc3ccccn3)C2)cs1 (stereo unspecified)	6	·	i	-5.4*	i	i
CN(c1ccc(C(=O)Nc2ccc3c(c2)n(C)c(=O)n3C)cc1)S(C)(=O)=O	·	·	i	i	·	·
Cc1occc1C(=O)NNC(=S)NC(=O)COc1ccc(Cl)cc1Cl	·	·	i	-9.4*	58%*	i
O=C(NC1CC1)C1=C[C@H](c2ccc(Br)cc2)C[C@H](OCc2ccc(CO)cc2)O1	-4	0.32	i	-6.4*	52%*	i
O=C(O)CC(Cc1ccc(Cl)cc1)C(=O)Nc1cc(Cl)ccc1Cl (stereo unspecified)	·	·	i	-5.3*	53%*	i
Cc1nc(SCC(N)=O)[nH]c(=O)c1Cc1ccc(OC(C)C)cc1	3	0.15	i	-6.1*	i	i
Cc1ccccc1NC(=S)NNC(=O)c1cccnc1	·	0.55	i	i	·	·
O=C(Nc1nnc(-c2ccc(F)cc2)o1)c1cc(Cl)sc1Cl	3	54*	i	-6.8*	63%*	i
N=C1CCCN1CC(=O)c1ccc(Cl)cc1	-2	-0.016	i	-10*	9.8%*	i
CCc1c(C)nc2ncnn2c1Nc1ccccc1C	·	·	i	i	·	·
c1nc(NCCN2CCOCC2)c2c3c(sc2n1)CCCCC3	-1	·	·	·	·	·
SMILES	Rad51 HR inh	KCC2 mod	CHT PAM	CHT block	CHT inh conf	HEK293 CHT ctr
O=C1ON=C(c2ccccc2)/C1=C/c1ccc(O)c(O)c1	·	·	i	-6.8*	33%*	i
COC(=O)Nc1ccc(S(=O)(=O)NNC(=O)c2c(O)c3ccccc3n(C)c2=O)cc1	·	·	i	-5.8*	43%*	i
CCS(=O)(=O)C1=NN2C(=N)/C(=C\c3ccc(OS(=O)(=O)c4ccccc4)cc3)C(=O)N=C2S1	·	·	i	-8.7*	42%*	i
Fc1ccc(NCc2nnc(SCc3ccccc3)o2)cc1	6	-3	i	i	·	·
Cn1c(-c2ccccc2)cnc1SCc1nc2ccccc2c(=O)[nH]1	2	-1.1	i	-5.3*	60%*	i
Cc1nnc(SCC(=O)c2ccccc2)n1Cc1ccccc1	-1	-0.012	i	-5.3*	47%*	-8.6*
COc1cccc(N2CCN(C(=O)CC(C)(C)CC3=NS(=O)(=O)c4ccccc4N3)CC2)c1	·	·	i	-5.5*	i	i
CCNc1nc(OC)nc(Oc2ccc(C(=O)OC)cc2)n1	-5	-0.38	i	i	·	·
COc1cc(C(=O)N/C(=C\c2cn(C)c3ccccc23)C(=O)NCCN2CCOCC2)cc(OC)c1OC	·	·	i	i	·	·
Cc1ccc(S(=O)(=O)CCC(=O)OCC(=O)c2cc(C)ccc2C)cc1	·	·	i	i	·	·
Cc1ccc(-n2nc3c(=O)n(C(C)C(=O)NCCCc4ccccc4)nc(C)c3c2C)cc1 (stereo unspecified)	·	·	i	-5*	i	i
CCCCn1c(CN2CCN(c3cccc(Cl)c3)CC2)nc2c1c(=O)n(C)c(=O)n2C	7	-2.4	i	-13*	29%*	i
O=C(NCc1ccco1)/C(=C/C=C/c1ccccc1)NC(=O)c1ccco1	8	-3.4	i	i	·	·
NC(=O)Cn1c(=O)n(CCCC(=O)NC2CCN(Cc3ccccc3)CC2)c(=O)c2ccccc21	-2	-0.034	i	-5.6*	i	i
CCC(=O)N1CCc2cc(S(=O)(=O)CCC(=O)N(C)c3ccc(OC)cc3OC)ccc21	·	·	i	i	·	·
Cc1cc(C)cc(C(=O)NC(CC(N)=O)c2ccc(N3CCCCCC3)c([N+](=O)[O-])c2)c1 (stereo unspecified)	·	·	i	i	·	·
O=[N+]([O-])c1ccc(O)c(/C=N/NC2=NS(=O)(=O)c3ccccc32)c1	-81	-0.011	i	-5.6*	60%*	i
Cc1ccc(C(=O)N/C(=C\c2cccs2)c2nc3ccccc3[nH]2)cc1	5	0.51	i	-5*	64%*	i
CC(C)COc1nc2ccccc2nc1N1CCN(C)CC1	·	·	i	-6*	41%*	i
CCOC(=O)C1=C(c2ccccc2)NC(=O)NC1c1cccc(OC)c1OC (stereo unspecified)	·	·	i	i	·	·
COc1ccc(NC(=O)CCN2C(=O)c3cccc([N+](=O)[O-])c3C2=O)cc1	·	·	i	-11*	i	i
C=CCn1c(SCCOc2ccc(OC)cc2)nnc1C(CO)NC(=O)c1ccc(OC)cc1 (stereo unspecified)	-1	-0.97	i	i	·	·
CCc1c(C)nc2ncnn2c1NCCc1ccccc1	-9	-1.1	i	-5.2*	47%*	i
CC(C)(C)OC(=O)N[C@@H](Cc1ccccc1)c1nnc(SCC(=O)O)o1	3	·	i	i	·	·
O=C(c1cccc(OC2CCN(Cc3ccc(F)cc3Cl)CC2)c1)N1CCCC1	·	·	i	-5.4*	36%*	i
